Shown are actives, neighbours in structure and some others; about 3.5% of the full set was active somewhere.
MrgX1 ag: human MrgX1 receptor agonism, primary screen; MrgX1-HEK293 cells, Fluo-4 calcium fluorescence, agonist mode; active compounds read high; B-score at 10 µM; 0.44% of 310,000 active; AID 588627;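 active means calcium response B-score plate-corrected fluorescence ratio at least 3 library SD, with starting fluorescence B-score inside 5 SD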
Target sequence (Q96LB2 whole entry, looked up): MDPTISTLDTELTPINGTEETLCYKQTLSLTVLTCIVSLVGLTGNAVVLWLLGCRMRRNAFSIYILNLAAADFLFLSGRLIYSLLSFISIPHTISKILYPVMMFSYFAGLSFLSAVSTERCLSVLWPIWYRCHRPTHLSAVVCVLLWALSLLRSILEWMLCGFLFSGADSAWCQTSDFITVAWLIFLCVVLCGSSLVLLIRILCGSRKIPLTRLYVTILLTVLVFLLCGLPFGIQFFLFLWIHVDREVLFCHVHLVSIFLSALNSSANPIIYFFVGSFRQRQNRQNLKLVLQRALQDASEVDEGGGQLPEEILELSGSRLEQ
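Material: HEK293 cells stably expressing human MrgX1 receptor | Quantity: 15,000 cells per well | Times: Cells plated overnight, dye loaded 0.5 h 37 °C, 0.5 h room temperature | Measured by: Kinetic Fluo-4 NW fluorescence of intracellular calcium | Control set: Positive and negative controls per plate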
RGS4 pot: potentiators or activators of RGS4; HEK293 M3R/inducible RGS4, carbachol calcium flux Fluo4; active compounds read low; B-score at 10 µM; 0.92% of 310,000 active;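 active means B-score of the integrated calcium signal more than 4 SD below the library mean, with starting fluorescence not abnormally high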;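 further: negative B-score means reduced calcium response which marks RGS4 activation or potentiation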
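Detection: kinetic calcium fluorescence imaging with Fluo4-AM dye, 2 µM / Material: HEK293 cells with stable M3R and inducible RGS4 / Schedule: recording 10 s baseline at 1 Hz, 100 s post-agonist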
RGS4 block: inhibitors of human RGS4 | B-score at 10 µM | 0.45% of 310,000 active | HEK293 M3R/RGS4 inducible, Fluo-4 calcium flux; active compounds read high; triggered by carbachol at its EC20 | AID 463165;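 active means B-score, a plate-corrected calcium signal, over three deviations above library mean, with baseline fluorescence within five deviations of library mean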;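 further: RGS4 expression induced by doxycycline in cells with stable M3 receptor; B-score is computed from the integrated fluorescence ratio over baseline after carbachol; higher B-score means a larger calcium signal and so more RGS4 inhibition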
Target sequence (P49798 whole entry, looked up): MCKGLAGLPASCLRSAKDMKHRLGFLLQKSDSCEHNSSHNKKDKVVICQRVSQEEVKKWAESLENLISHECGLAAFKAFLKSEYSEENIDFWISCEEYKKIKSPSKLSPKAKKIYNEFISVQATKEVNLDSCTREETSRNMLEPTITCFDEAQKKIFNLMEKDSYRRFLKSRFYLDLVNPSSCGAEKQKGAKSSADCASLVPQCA
MrgX1 PAM: human MrgX1 positive allosteric modulation, primary screen | MrgX1-HEK293, Fluo-4 calcium flux, FDSS; active compounds read high | B-score at 10 µM | 0.63% of 310,000 active | AID 588675;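 active means plate-corrected calcium response at least 3 library SD above typical, normal starting fluorescence, not activating the receptor alone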;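 further: compound read alongside a low EC10 to EC30 dose of BAM8-22 agonist; peak minus trough fluorescence over baseline measured at the second addition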
MrgX1 antag: blocks BAM8-22 activation of human MrgX1 receptor; B-score at 10 µM; 1.3% of 310,000 active; MRGX1-HEK293 calcium flux, Fluo-4, BAM8-22 antagonism; active compounds read low;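 active means calcium-response B-score plate-corrected more than 3 library SD below zero, starting fluorescence within 5 deviations, no agonist response on first addition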;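 further: peak minus trough fluorescence over baseline after final BAM8-22 challenge near maximal dose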
MrgX1 PAM conf: human MrgX1 positive allosteric modulation, re-confirmation; shares compounds with MrgX1 PAM; MrgX1-HEK293, Fluo-4 calcium fluorescence, FDSS; activation (ratio percentage), % at 10 µM; 13% of 1,200 active; AID 602413;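 active means ratio at least 3 SD above the weak peptide control, stable starting fluorescence, no direct agonism earlier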;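 further: compound followed by low BAM8-22 agonist challenge near EC20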
HEK293 Ca flux: counter-screen for MrgX1 antagonists: effect in parental HEK293 cells; shares compounds with MrgX1 antag; Fluo-4 calcium fluorescence, FDSS; fluorescence ratio F(max-min)/F0 at 10 µM; 2% of 4,000 active; AID 624111;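 active means duplicate-averaged calcium fluorescence ratio at least three times the standard deviation of buffer wells, a nonspecific response in parental cells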
HEK293 Ca counter: activity in parental HEK293 cells without MrgX1; shares compounds with MrgX1 antag; parental HEK293 calcium flux, Fluo-4 fluorescence ratio; active compounds read high; fluorescence ratio F(max-min)/F0 at 10 µM; 0.4% of 4,000 active; AID 624114;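 active means calcium fluorescence ratio, averaged over duplicates, at least 3 SD of the buffer-well ratio, meaning a nonspecific response in receptor-free cells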;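 further: untransfected parental HEK293 lacking MrgX1 used as counterscreen for MrgX1 allosteric activators; fluorescence change taken during the second addition on a kinetic imager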
HEK293 Ca cntr2: MrgX1 activator counter-screen hit in parental HEK293 cells. AID 624115. 8.7% of 4,000 active. fluorescence ratio F(max-min)/F0 at 10 µM. Fluo-4 calcium fluorescence (FDSS); active compounds read high. shares compounds with MrgX1 antag;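 active means calcium fluorescence ratio at least three times the spread of buffer wells, meaning a non-specific response in parental cells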
* hit, by the source's call; i = inactive; . = no result shown.

SMILES	MrgX1 ag	RGS4 pot	RGS4 block	MrgX1 PAM	MrgX1 antag	MrgX1 PAM conf	HEK293 Ca flux	HEK293 Ca counter	HEK293 Ca cntr2
Cc1ccc(Sc2c([N+](=O)[O-])ncn2C)cc1	i	i	i	i	i	.	.	.	.
Cc1cc(-c2nnc(CCC(=O)NC(C)(C)C34CC5CC(CC(C5)C3)C4)o2)no1	i	i	i	i	i	.	.	.	.
NC(=O)c1c(NC(=O)C2c3ccccc3Oc3ccccc32)sc2c1CCCCC2	i	i	i	13*	i	i	i	i	i
COc1ccc(N2CCN(C(=O)CN(c3cccc(Br)c3)S(C)(=O)=O)CC2)cc1	i	i	i	18*	i	16%*	i	i	i
CC(=O)c1ccc(NC(=O)C(Cc2ccccc2)NC(=O)c2ccco2)cc1 (stereo not drawn)	i	i	i	8.9*	i	i	i	i	i
Cc1ccc(NC(=O)C(=O)NCCOc2ccc(Cl)cc2)c(C)c1	i	i	i	9.6*	i	i	i	i	i
C/C(=N\NC(=O)c1cc2ccccc2cc1O)c1cc2ccccc2o1	i	i	i	22*	i	i	i	i	i
COC(=O)C1=C(C)N(C)C(=O)NC1c1ccc(C)cc1 (stereo not drawn)	i	i	i	i	i	.	.	.	.
CCN(CC)c1ccc(CNc2ccc3c(c2)ncn3CC)cc1	i	i	i	i	i	.	.	.	.
Cc1ccc(C(=O)N2CCN(c3ccc([N+](=O)[O-])cc3)CC2)o1	i	i	i	i	i	.	.	.	.
CC1(c2nnc(-c3cccc(Cl)c3)o2)CC(c2ccccc2Br)=NO1 (stereo not drawn)	i	i	i	i	i	.	.	.	.
COc1ccc(-c2[nH]ncc2-c2ccc(Cl)cc2)c(O)c1	i	i	i	6.7*	i	27%*	i	i	i
CC1CN(CCC(=O)Nc2ccccc2F)CC(C)O1 (stereo not drawn)	i	i	i	i	i	.	.	.	.
CCCc1ccc2oc(C(=O)N(Cc3nccn3C)C(C)C)c(C)c2c1	i	i	i	i	i	.	.	.	.
CSC1=NCCN1C(=O)COc1ccccc1	i	i	i	i	i	.	.	.	.
CCOC(=O)CNC(=O)CSc1nc(-c2ccc(OC)cc2)ns1	i	i	i	12*	i	i	i	i	i
O=S(=O)(Nc1ccc2c(c1)nc1n2CCN(Cc2ccccc2)C1)c1ccccc1	i	i	i	i	i	.	.	.	.
O=C(COC(=O)[C@H](Cc1ccccc1)N1C(=O)c2ccccc2C1=O)Nc1ccc2c(c1)OCO2	i	i	i	i	i	.	.	.	.
COc1ccc(/C=C2\SC(=S)N(CCCC(=O)Nc3ccccc3C(=O)O)C2=O)cc1OC	i	i	i	22*	i	i	i	i	53*
CC(CNC(=O)CN1C(=O)c2cccnc2Oc2ccc(Cl)cc21)c1ccccc1 (stereo not drawn)	i	i	i	12*	i	i	i	i	i
CN(CC(=O)Nc1cccc(F)c1)C(=O)c1ccc(COc2ccccc2)o1	i	i	i	i	i	.	.	.	.
CS(=O)(=O)n1nc(OC(=O)c2cccc3ccccc23)cc1N	i	i	i	6.5*	i	14%*	i	i	i
O=C(CSc1nnnn1C1CCCC1)Nc1ccccc1N1CCOCC1	i	i	i	7.9*	i	i	i	i	i
COc1cccc(CNC(=O)C(=O)NCC2OCCCN2S(=O)(=O)c2cc(C)ccc2C)c1 (stereo not drawn)	i	i	i	i	i	.	.	.	.
Cc1cc(C)cc(OCC(=O)Nc2ccc3c(c2)OCO3)c1	i	i	i	i	i	.	.	.	.
SMILES	MrgX1 ag	RGS4 pot	RGS4 block	MrgX1 PAM	MrgX1 antag	MrgX1 PAM conf	HEK293 Ca flux	HEK293 Ca counter	HEK293 Ca cntr2
c1ccc(-c2cc3c(N4CCCCC4)ncnc3s2)cc1	i	i	i	8.9*	i	i	i	i	i
CC(C)c1ccc(-c2csc3ncnc(N4CCN(C)CC4)c23)cc1	i	i	i	7.3*	i	i	i	i	i
CCCCCCn1c(N2CCCC2)nc2c1c(=O)n(C)c(=O)n2C	i	i	i	7.7*	i	i	i	i	i
COc1ccc(N2C(=NC(=O)CCC3CCCC3)SC3CS(=O)(=O)CC32)cc1 (stereo not drawn)	i	i	i	i	i	.	.	.	.
COC(=O)C(CC(=O)c1ccc(Cl)cc1)c1ccc(C(C)C)cc1 (stereo not drawn)	i	i	i	7.1*	i	i	i	i	i
Cc1cc(Cl)ccc1NC(=S)NCC(O)c1ccccc1 (stereo not drawn)	i	i	i	22*	i	i	i	i	i
COc1cccc(-n2cc(CNC(=O)C3CCC(=O)N(C4CC4)C3)cn2)c1 (stereo not drawn)	i	i	i	i	i	.	.	.	.
COc1ccc(NC2CCCN(C(=O)c3c(C)noc3C)C2)cc1 (stereo not drawn)	i	i	i	i	i	.	.	.	.
COCc1cc(=O)[nH]c(/N=C(\N)Nc2ccccc2C)n1	i	i	i	21*	i	i	i	i	i
Cc1cccc2sc(NS(=O)(=O)c3ccccc3)nc12	i	i	i	8.3*	i	i	i	i	i
CCOC(=O)N1CCN(C(=S)Nc2cc(S(=O)(=O)N3CCOCC3)ccc2Cl)CC1	i	i	i	9.2*	i	i	i	i	i
O=C(C1CCN(S(=O)(=O)c2c(Cl)cccc2Cl)CC1)N1CCCCCCC1	i	i	i	i	i	.	.	.	.
Cc1ccc(S(=O)(=O)/N=C(/Sc2ccccc2C(=O)O)c2ccccc2)cc1	i	i	i	i	i	.	.	.	.
CNC(=S)N(CCCN(C)C)Cc1cc2cc3c(cc2[nH]c1=O)OCCO3	i	i	i	i	i	.	.	.	.
